C8 TRAIL sens – viability loss with TRAIL in NB7+C8 cells, primary screen, TRAIL sensitizer project, cell-based, ATPlite luminescence; inhibition (viability loss, TRAIL sensitization), % at 10 µM; hit rate 1% among 360,000; AID 624354, 2012;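 active = compounds causing at least 50% loss of cell viability in the single-dose screen, relative to plate controls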
Platelet DG rel – inhibitors of platelet dense granule secretion, primary screen, cell-based, MLPCN, human platelets; human platelet-rich plasma, SFLLRN dense granule ATP release, luminescence; inhibition, %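 (compounds screened at 7.5 µM in platelet-rich plasma)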; hit rate 0.22% among 300,000;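 active = mean replicate score, as percent of positive control, at or above 50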
FLuc stim CS – FLuc activators, initial screening, artefact control for FLuc-dependent activation tests, biochemical, ATPlite luminescence; Luciferin 4-monooxygenase (Photinus pyralis), P08659; ATPlite luciferase biochemical, 10 min; 0 = ATP-free wells, 1 = DMSO control; activation factor at 10 µM; AID 1027, 2008; 200,000 tested, under 10 active;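 active = luciferase activation factor, scaled between plate controls, of at least 2 with compound at 10 µM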
Target sequence (P08659 whole entry, looked up): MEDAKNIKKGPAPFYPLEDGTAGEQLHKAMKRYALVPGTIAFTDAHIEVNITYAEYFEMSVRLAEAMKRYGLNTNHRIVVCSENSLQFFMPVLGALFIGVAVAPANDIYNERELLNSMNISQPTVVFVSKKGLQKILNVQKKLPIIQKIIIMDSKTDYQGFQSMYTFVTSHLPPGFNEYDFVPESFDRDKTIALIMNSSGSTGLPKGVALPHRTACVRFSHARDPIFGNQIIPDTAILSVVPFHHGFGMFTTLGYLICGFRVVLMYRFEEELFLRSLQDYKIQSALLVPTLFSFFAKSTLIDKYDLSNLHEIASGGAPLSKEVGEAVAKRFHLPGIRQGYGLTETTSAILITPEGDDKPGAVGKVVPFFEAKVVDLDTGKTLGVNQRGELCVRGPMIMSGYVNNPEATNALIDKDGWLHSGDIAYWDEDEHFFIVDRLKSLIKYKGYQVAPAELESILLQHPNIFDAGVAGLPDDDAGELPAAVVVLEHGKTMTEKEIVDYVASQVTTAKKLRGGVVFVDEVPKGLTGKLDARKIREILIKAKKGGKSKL
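Assay system – cell-free luciferase reagent · Medium – PBS-based ATP solution · Dosing – test compounds dosed from 2 mM stocks in 100% DMSO · Timing – 10 min, room temperature · Technique – light output (luminescence) · Measure – luminescence gain marking luciferase activators · Controls – No-ATP low control, compound-free enzyme-plus-ATP high control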
FLuc inhib CS – firefly luciferase enzyme inhibitors, primary screen, artefact control for luciferase-based inhibitor screens, biochemical, luminescence, ATPLite | Luciferin 4-monooxygenase (Photinus pyralis), P08659 | 10 min | inhibition, % at 10 µM | hit rate 1.5% among 200,000;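 active = inhibition above about 50% when tested at 10 µM, limit read from the data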
PPC-1+TRAIL kill – compounds killing PPC-1 cancer cells with TRAIL present, primary screen, TRAIL potentiator project, ATPLite luminescence, uHTS; PPC-1 cells + TRAIL, ATPLite viability luminescence; cell killing (% activity), % at 4 µM or 5 µM; hit rate 0.41% among 220,000; AID 1443, 2008;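 active = cell killing above 50% in the first pass at 4 µM, then a duplicate retest at 5 µM averaging 50% or more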;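 also: plate controls were cells with TRAIL plus DMSO for no effect and medium-only wells lacking cells for full effect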
Active calls of the source: *; . = no result shown. This is a sample that favours compounds with a hit; in the whole collection about 1.6% have one here.

SMILES	C8 TRAIL sens	Platelet DG rel	FLuc stim CS	FLuc inhib CS	PPC-1+TRAIL kill
Cc1ccc(C(=O)O/N=C2\CCCc3ccccc32)cc1	32.0	13.8	0.1	93.5*	19.3
OCCN1CCN(c2ncnc3c2ncn3[C@H]2CN(Cc3ccc(Cl)cc3)C[C@@H](CO)O2)CC1	5.8	.	.	.	.
C=CCNC(=O)c1sc(-c2ccccc2)nc1C	6.0	6.4	1	1.5	-4.2
C/C(=N\NC(=O)c1cc2ccccc2cc1O)c1ccc(C)o1	33.6	22.1	.	.	.
CC(C)c1ccc(/C=N/NC(=O)c2c(Cl)cnn2C)cc1	82.6*	13.8	0.1	93.3*	42.1
N#Cc1cnc2cc(-c3ccccc3)nn2c1N	-34.0	9.3	.	.	13.3
Cc1cc2nc(-c3ccc(F)cc3)c(CC3CCCCC3)n2c(C)c1Br	16.6	.	.	.	.
CNc1ncnc2c1ncn2[C@H]1CN(Cc2ccc(-c3ccccc3)cc2)C[C@@H](CO)O1	4.0	.	.	.	.
COc1ccc(/C=N/Nc2ncccc2[N+](=O)[O-])c(OC)c1	7.4	78.8*	0.4	62.9*	-2.8
O=C(CCl)Nc1cccc(Oc2ccccc2)c1	87.2*	-7.8	0.9	12.4	5.1
CCNC(=O)C1(C)CCN(C(=O)c2cc(OC)c(OC)c(OC)c2)C1 (stereo not drawn)	1.8	.	.	.	.
CCC(C)(C)C1CCc2[nH]nc(C(=O)N/N=C(\C)c3ccco3)c2C1 (stereo not drawn)	32.2	3.2	.	.	21.8
N/C(=N\OC(=O)C12CC3CC(CC(C3)C1)C2)c1ccccc1	59.8*	-8.5	0.4	64.7*	19.4
O=C(CCl)N1N=C(c2ccco2)CC1c1cccs1 (stereo not drawn)	91.8*	8.4	1	2.6	4.7
Cn1c(C(=O)NCCC2=CCCCC2)cc2c(=O)n3ccccc3nc21	60.4*	-2.9	1	-0.2	18.6
N/C(=N\OC(=O)c1ccccc1)C(Cc1ccccc1)C(=O)NOC(=O)c1ccccc1 (stereo not drawn)	89.4*	.	.	.	.
C/C(=N\NC(=O)c1ccc(Cl)cc1)c1ccccn1	51.1*	6.2	.	.	.
COc1cccc(-c2nc(-c3ccccc3)no2)c1	17.6	8.3	0.5	45.8	12.9
CCCCOCCCNC(=O)C[C@@H]1C[C@@]2(C(=O)OC)CCCCC=C2N(Cc2ccco2)C1=O	-3.9	.	.	.	.
CCOC(=O)C1=C(CC)Nc2ccccc2N=C1NC(=O)Nc1ccc(Cl)c(Cl)c1	55.6*	0.1	1.1	-7.6	-7.8
Cc1ccc(C(=O)ONc2ccc(N=O)cc2)cc1	-5.1	58.5*	0	96.8*	15.1
Cc1ccc(C)c(C(=O)O/N=C(\N)c2ccc(Br)cc2)c1	77.5*	6.7	1	3.2	-16.9
c1csc(-c2ccc3ccccc3n2)c1	4.9	-22.9	0.6	40.0	14.7
Cc1ccc(CSc2ncccc2C(=O)O)cc1	-7.7	0.7	0.9	14.3	5.4
CN(C)/C=C/C(=O)c1ccccc1	0.1	1.2	.	.	12.3
SMILES	C8 TRAIL sens	Platelet DG rel	FLuc stim CS	FLuc inhib CS	PPC-1+TRAIL kill
CCc1ccc(S(=O)(=O)/N=C2\C=C(Nc3ccc(O)cc3)C(=O)c3ccccc32)cc1	96.6*	13.6	.	.	.
CC(=O)c1ccc(NC(=O)CSc2nc(N)c3cc4c(nc3n2)CCCC4)cc1	51.6*	12.1	0.5	48.2	22.8
CCCCN1C(=O)C(CC(=O)NCc2cccc3ccccc23)CC(C(=O)N2CCCCCC2)=C1C (stereo not drawn)	-10.3	.	.	.	.
Cc1cc(C(=O)COC(=O)c2ccc[nH]c2=O)c(C)n1-c1ccccc1	71.8*	-6.2	0.1	91.1*	62.5*
COc1ccc(C(=O)Nc2cc(OC)c(NC(=O)Nc3ccccc3)cc2OC)cc1	5.7	.	.	.	.
Cc1cc(C(=O)COC(=O)c2ccc[nH]c2=O)c(C)n1C1CC1	12.8	-7.7	0.4	64.0*	24.2
Cc1ccc(C(=O)O/N=C(\N)Cc2cccs2)c(Cl)c1	95.6*	21.4	.	.	.
CCCCCCCCCCCCCCCC[n+]1ccc(C(N)=O)cc1	71.2*	.	1.1	-7.8	49.6
COc1ccc(/C=N/Nc2cc(C)nc3ccc(OC)cc23)c(OC)c1	89.3*	-8.9	.	.	.
COc1ccc(NC(=O)c2cccc(N3C(=O)c4ccc(C(=O)Nc5ccc(OC)c(O)c5)cc4C3=O)c2)cc1O	57.8*	-0.4	.	.	.
CCOc1ccc(C(=O)Nn2cnnc2)cc1	2.1	-6.0	1	1.3	17.9
COC(=O)c1ccc2nc(NC(=O)C3CC3)sc2c1	-4.8	-5.9	.	.	.
COc1ccccc1Nc1nnc(SCC(=O)NC2CCCC2)s1	-9.6	.	.	.	.
COc1ccc(/C=N/Nc2nc3ccccc3[nH]2)cc1OC	6.5	-4.5	0.6	36.4	-16.3
Cc1ccccc1-n1c(C)cc(/C=C(\C#N)C(=O)NCC2CCCO2)c1C (stereo not drawn)	25.2	31.9	0.2	75.2*	54.6*
Cc1c(Cl)cccc1NC(=S)N=Nc1c(O)n(CN2CCOCC2)c2ccccc12	-4.0	-0.2	1.1	-5.0	53.3*
Cc1ccccc1/C=C\c1nc2ccccc2c(=O)[nH]1	35.5	6.4	0.4	55.6*	31.8
O=c1[nH]c2ccc(NC(=S)Nc3ccccc3Cl)cc2[nH]1	-6.0	53.9*	1	-3.8	25.3
CCNC(=O)CSc1nc(-c2ccc(F)cc2)cs1	1.9	-1.6	0.9	7.5	6.1
Cc1cccc(NC(=O)c2ccc3c(Cl)c4c(nc3c2)CCCC4)n1	69.9*	1.7	0.2	81.4*	35.9
CN1OC[C@@H]2CN(C(=S)NCCc3ccccc3)[C@H](c3ccc(N4CCCCC4)cc3)C[C@@H]21	2.4	.	.	.	.
CCc1ccc(/C=N/Nc2ncnc3nc[nH]c23)cc1	60.2*	11.1	.	.	41.5
O=c1cc(-c2ccc(O)c(O)c2)oc2c1ccc1ccccc12	22.6	.	.	.	.
Cc1cccc(OCc2cc(-c3ccccc3)no2)c1C	6.4	-7.8	.	.	.
Cc1ccc(S(=O)(=O)N2CCCC2)cc1[N+](=O)[O-]	-6.5	-13.8	1.1	-5.4	23.7
SMILES	C8 TRAIL sens	Platelet DG rel	FLuc stim CS	FLuc inhib CS	PPC-1+TRAIL kill
Cc1ccc2nc(-c3ccc(SCC(=O)N4CCc5ccccc54)nc3)[nH]c2c1	65.4*	-23.1	0.2	78.0*	55.8*
CCC(C)NC(=O)c1ccc2c(Cl)c3c(nc2c1)CCC3 (stereo not drawn)	40.8	10.0	.	.	17.5
Cc1nc2cc(NC(=O)N3c4ccccc4CC3C)ccc2o1 (stereo not drawn)	2.1	5.4	0.4	61.5*	34.2
N#C/C(N=Nc1ccccc1O)=N\Nc1ccccc1O	53.5*	13.7	.	.	.
COc1cc(F)ccc1-c1csc(C(C)(O)c2ccc(F)c(F)c2)n1 (stereo not drawn)	-4.8	.	.	.	.
O=C(OCc1ccccc1)N1CCC2CC1c1ccc(N3CCNCC3)cc12 (stereo not drawn)	14.7	.	.	.	.
